Test results as given in PMC2889198 (Bioconjugate chemistry, 2009).

What was measured:
[1] = system: Androgen receptor N-terminal domain (AR-NTD), C-terminal His6-tag; experiment: SPR binding kinetics of tris-NTA chip with His6-tagged AR-NTD; details: for kd Instant dissociation rate constant / ka Instant association rate constant: 25 °C, 1:1 binding model; for ka Instant association rate constant: Ni(II)-activated tris-NTA; for Kd: read-out: KD Equilibrium dissociation constant, 25 °C, 1:1 binding model
Method in brief: (§1)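 Streptavidin chip washed with 50 mM NaOH/1 M NaCl and run in HBS-P pH 7.4 at 25 °C. Flow cell 1 is a blank; the others carry biotin-tris-NTA at about 50 RU. Each cycle: 5 mM NiCl2 activation, His6-protein injection (1–10 nM; mKate in 1 nM steps, 7 nM omitted), 0.3 M EDTA strip, 0.25% SDS/0.5 M NaCl rinse. Duplicates, double-referenced, global 1:1 Langmuir fit.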

[2] = system: Monomeric Katushka (mKate), C-terminal His6-tag; experiment: SPR binding kinetics of tris-NTA chip with His6-mKate; details: for kd Instant dissociation rate constant / ka Instant association rate constant: 25 °C, 1:1 binding model; for ka Instant association rate constant: 1~10 nM analyte; for Kd: read-out: KD Equilibrium dissociation constant, 25 °C, 1:1 binding model
Method in brief: as §1

[3] = system: His6-tagged peptide […]; experiment: SPR binding kinetics of tris-NTA chip with His6-peptide; details: for ka Instant association rate constant / kd Instant dissociation rate constant: 25 °C, 1:1 binding model; for Kd: read-out: KD Equilibrium dissociation constant, 25 °C, 1:1 binding model
[4] = system: Tumor necrosis factor alpha-stimulated gene-6 (TSG6), C-terminal His6-tag; experiment: SPR binding kinetics of tris-NTA chip with His6-tagged TSG6; details: for ka Instant association rate constant / kd Instant dissociation rate constant: 25 °C, 1:1 binding model; for Kd: read-out: KD Equilibrium dissociation constant, 25 °C, 1:1 binding model
Method in brief: as §1

[5] = molecular target: T1, Yeast cytosine deaminase (yCD), C-terminal His6-tag (Saccharomyces cerevisiae, UniProt Q12178); experiment: SPR binding kinetics of tris-NTA chip with His6-tagged yCD; details: for kon: read-out: ka Instant association rate constant; for koff: read-out: kd Instant dissociation rate constant
T1 sequence (Q12178 with tags, fused parts or gaps): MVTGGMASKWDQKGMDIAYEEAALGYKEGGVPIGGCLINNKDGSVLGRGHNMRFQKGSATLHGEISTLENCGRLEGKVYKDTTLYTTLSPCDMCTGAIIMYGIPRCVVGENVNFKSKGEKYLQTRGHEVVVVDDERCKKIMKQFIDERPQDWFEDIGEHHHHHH
Method in brief: as §1

[6] = molecular target: hexahistidine (His6) tagged proteins; details: read-out: equilibrium dissociation constant KD between mono-NTA and His6; cited from earlier work

| SMILES | kd Instant dissociation rate constant [1] | ka Instant association rate constant [1] | Kd [1] [nM] | kd Instant dissociation rate constant [2] | ka Instant association rate constant [2] | Kd [2] [nM] | ka Instant association rate constant [3] | kd Instant dissociation rate constant [3] | Kd [3] [nM] | ka Instant association rate constant [4] | kd Instant dissociation rate constant [4] | Kd [4] [nM] | kon [5] [M⁻¹ s⁻¹] | koff [5] [s⁻¹] | Kd [6] [nM] |
| --- | --- | --- | --- | --- | --- | --- | --- | --- | --- | --- | --- | --- | --- | --- | --- |
| O=C(O)CN(CC(=O)O)[C@@H](CCCCNC(=O)CCOCCOCCOCCOCCNC(=O)CN(CC(=O)NCCOCCOCCOCCOCCC(=O)NCCCC[C@@H](C(=O)O)N(CC(=O)O)CC(=O)O)[C@@H](CCCCNC(=O)CCCC[C@@H]1SC[C@@H]2NC(=O)N[C@@H]21)C(=O)NCCOCCOCCOCCOCCC(=O)NCCCC[C@@H](C(=O)O)N(CC(=O)O)CC(=O)O)C(=O)O [Compound 6a] | 1.29 10^−3 S^−1 | 0.94 10^5 M^−1 S^−1 | 13.7 | 1.53 10^−3 S^−1 | 5.38 10^5 M^−1 S^−1 | 2.84 | 3.09 10^5 M^−1 S^−1 | 3.97 10^−3 S^−1 | 12.8 | 6.89 10^5 M^−1 S^−1 | 4.84 10^−3 S^−1 | 7.03 | – | – | – |
| O=C(O)CN(CC(=O)O)[C@@H](CCCCNC(=O)CN(CC(=O)NCCCC[C@@H](C(=O)O)N(CC(=O)O)CC(=O)O)[C@@H](CCCCNC(=O)CCCC[C@@H]1SC[C@@H]2NC(=O)N[C@@H]21)C(=O)NCCCC[C@@H](C(=O)O)N(CC(=O)O)CC(=O)O)C(=O)O [Compound 6b] | 1.40 10^−3 S^−1 | 0.81 10^5 M^−1 S^−1 | 17.3 | – | – | – | 1.86 10^5 M^−1 S^−1 | 1.85 10^−3 S^−1 | 9.95 | 19.4 10^5 M^−1 S^−1 | 5.78 10^−3 S^−1 | 3 | 119000 | 0.00083 | – |
| O=C(O)CN(CC(=O)O)[C@@H](CCCNC(=O)CN(CC(=O)NCCC[C@@H](C(=O)O)N(CC(=O)O)CC(=O)O)[C@@H](CCCCNC(=O)CCCC[C@@H]1SC[C@@H]2NC(=O)N[C@@H]21)C(=O)NCCC[C@@H](C(=O)O)N(CC(=O)O)CC(=O)O)C(=O)O [Compound 6c] | 0.27 10^−3 S^−1 | 1.44 10^5 M^−1 S^−1 | 1.87 | 0.43 10^−3 S^−1 | 10.6 10^5 M^−1 S^−1 | 0.4 | 2.19 10^5 M^−1 S^−1 | 0.72 10^−3 S^−1 | 3.29 | 3.92 10^5 M^−1 S^−1 | 0.008 10^−3 S^−1 | 0.02 | 197000 | 0.00059 | – |
| O=C(O)CN(CC(=O)O)CC(=O)O [NTA, Nitrilotriacetic acid] | – | – | – | – | – | – | – | – | – | – | – | – | – | – | 10000 |
